Source: PubChem BioAssay
RAD54 inh = inhibitors of human RAD54 branch migration; Q92698; RAD54 Holliday junction branch migration, FAM/BHQ fluorescence; inhibition, % at 10.4 µM; 360,000 tested, 0.14% active; AID 602329;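 active means mean normalized replicate activity at least 40 and at least half of replicates scoring 40 or more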;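 further: 0% = median of neutral control wells and 100% = median of positive control wells; inhibitors cause a drop in the FAM fluorescence signal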
SR-BI DiI-HDL act = enhances SR-BI lipid uptake from DiI-HDL; CHO ldlA[mSR-BI] cells, DiI-HDL uptake fluorescence, 3 h; 100 = double the neutral-control signal; AID 504775; activation, % at 12.5 µM; 320,000 tested, 0.096% active;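 active means mean replicate activation of at least 60% and every replicate at or above 60%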;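 further: 0% = median plate neutral-control signal and 100% = twice that signal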
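Assay system: LDL receptor-deficient CHO ldlA cells overexpressing murine SR-BI / Medium: BSA-supplemented, HEPES-buffered Ham's F12, pH 7.4 / Probe or stimulus: DiI-labelled HDL at 10 µg/mL final / Timing: compound with DiI-HDL co-incubation, 3 h at 37 °C / Technique: bottom-read cell fluorescence after medium removal, ex 550/em 595 nm / Measure: HDL uptake via cellular fluorescence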
PvdQ inh = blocks Pseudomonas aeruginosa PvdQ acylase activity. purified PvdQ acylase, fluorescence plate reader. inhibition, % at 10 µM. 340,000 tested, 0.063% active. AID 488965; in the data active means inhibition above about 30%, passing the limit was not always enough;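 further: 0% = vehicle neutral wells and 100% = reference inhibitor wells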
S100A4 inh HTS = S100A4-myosin IIA interaction inhibition; P26447; S100A4/TAMRA-MyoIIA peptide fluorescence polarization; inhibition, % at 10.7 µM; 360,000 tested, 0.14% active;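 active means mean inhibition of at least 70% across replicates, with every replicate also reaching that level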
Target sequence (P26447 whole entry, looked up): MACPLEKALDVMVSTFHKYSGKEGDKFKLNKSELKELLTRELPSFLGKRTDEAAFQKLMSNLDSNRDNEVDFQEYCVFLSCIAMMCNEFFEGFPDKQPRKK
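Test system: S100A4 monomer protein. Medium: HEPES buffer with Ca2+, pH 7.2. Reagent: fluorescent myosin IIA peptide, 5 nM. Compound dosing: single-point compound testing. Timing: 5 min between mix addition and reading. Benchmarks: DMSO neutral and TFP positive wells.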
dFosB act = activators of mouse delta FosB homodimer; P13346; purified delta FosB, TAMRA-CDK5 oligo fluorescence polarization; percent of positive-control signal above neutral wells; activation, % at 25 µM; 340,000 tested, 0.99% active; AID 493131;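 active means mean activation above about 17%, with every replicate also reaching it, limit read from the data, passing the limit was not always enough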
Target sequence (P13346 whole entry, looked up): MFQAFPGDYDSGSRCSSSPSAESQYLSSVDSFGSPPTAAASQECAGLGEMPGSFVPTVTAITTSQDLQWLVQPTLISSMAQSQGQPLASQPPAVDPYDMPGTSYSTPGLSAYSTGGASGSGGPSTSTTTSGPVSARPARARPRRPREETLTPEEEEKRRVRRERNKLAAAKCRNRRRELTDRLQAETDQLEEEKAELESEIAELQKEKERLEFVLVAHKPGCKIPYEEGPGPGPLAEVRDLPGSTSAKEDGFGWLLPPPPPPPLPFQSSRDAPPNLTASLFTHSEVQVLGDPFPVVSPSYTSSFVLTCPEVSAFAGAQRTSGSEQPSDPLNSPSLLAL
SR-BI DiI inh = inhibitors of mouse SR-BI mediated HDL lipid uptake. inhibition, % at 12.5 µM. AID 488896. ldlA[mSR-BI] CHO cells, DiI-HDL uptake fluorescence, 3 h. 320,000 tested, 0.96% active;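 active means mean replicate inhibition of at least 70% and a set share of replicates each scoring 70 or more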;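 further: 0% = median of neutral control wells and 100% = median of positive control wells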
An asterisk follows results filed as active; i = inactive; . = not tested or not shown; + = active, no number. Hits are enriched below; roughly 1.6% of the tested compounds scored in any of these assays.

SMILES	RAD54 inh	SR-BI DiI-HDL act	PvdQ inh	S100A4 inh HTS	dFosB act	SR-BI DiI inh
O=C(N/N=C/c1c(O)n(Cc2ccc(F)cc2)c(=O)[nH]c1=O)c1ccccc1	-3	-75	-16	4	4	75*
CCCCn1c(=O)c(C(=O)Nc2ccccc2S(N)(=O)=O)c(O)c2ccccc21	7	-7	-20	.	-12	7
CCC1CN2CCc3cc(OC)c(OC)cc3C2CC1CC1NCCc2c1[nH]c1ccc(O)cc21 (stereo unspecified)	.	-16	-23	-7	29*	16
CCn1c(O)c(C=Nc2ccc(S(N)(=O)=O)cc2)c(=O)n(CC)c1=S	.	15	-8	-34	19*	-15
O=C(Cc1ccccn1)N1CCCCN2[C@@H](CO)[C@H](c3ccc(-c4ccccc4)cc3)[C@@H]2C1	-1	.	.	13	.	.
C[n+]1c2ccccc2nc2ccc(NCCO)cc21	75*	22	8	192*	-264	-22
O=C(O)[C@H]1[C@H](CO)[C@H]2Cn3c(ccc(-c4ccncc4)c3=O)[C@@H]1N2C(=O)C1CCCCC1	-1	.	.	99*	.	.
CN1CCN(c2ccc(Cl)cc2N)CC1	.	9	-7	4	-3	-9
CN1CCN(c2ccc(N)cc2Cl)CC1	.	-15	7	-1	33*	15
CCC(CO)NC(=O)C1C=C2c3cccc4[nH]cc(c34)CC2N(C)C1 (stereo unspecified)	39	-5	-10	16	-7	5
COC(=O)c1cn(Cc2ccc(F)cc2)c2ccccc12	-17	.	.	-3	.	.
CCN(CC)c1ccc(N=Cc2c(O)n(CCc3ccc(OC)c(OC)c3)c(=O)[nH]c2=O)cc1	.	-49	10	.	-14	49
CCOc1cc2c(cc1OCC)-n1cccc1C(c1ccc(C(C)C)cc1)NC2 (stereo unspecified)	-10	-60	-3	2	24*	60
CCOC(=O)c1c(/N=C/c2c(O)n(-c3ccccc3F)c(=S)[nH]c2=O)sc2c1CCCC2	-23	11	2	.	23*	-11
COC(=O)C1CN(C#N)N(c2ccc(Cl)cc2)C12c1ccccc1-c1ccccc12 (stereo unspecified)	3	-127	4	3	-20	127*
CCc1ccc(N2C(=O)NC(=O)C(Cc3ccc(OC)cc3OC)C2=O)cc1 (stereo unspecified)	-4	-84	-12	.	-10	84*
C[C@H]1CN([C@@H](C)CO)C(=O)c2c(c3ccccc3n2C)-c2ccccc2CO[C@H]1CN(C)C(=O)Oc1ccccc1	.	.	.	0	.	.
O=C(O)[C@H]1[C@H](CO)[C@H]2Cn3c(ccc(C4=CCCC4)c3=O)[C@@H]1N2C(=O)Cc1ccccn1	4	.	.	6	.	.
CCOC(=O)c1ccc(N=Cc2c(O)n(-c3ccccc3F)c(=S)[nH]c2=O)cc1	-8	33	0	122*	14	-32
OC[C@H]1Nc2ccc(C#Cc3cccnc3)cc2[C@H]2NCC[C@H]21	.	.	.	-8	.	.
O=C1CC(N2CCC(n3c(=O)[nH]c4ccccc43)CC2)C(=O)N1c1ccc(F)cc1 (stereo unspecified)	-2	-9	-8	.	-6	9
Cc1cc(NC(=O)COC(=O)c2c(C)nn(Cc3ccccc3)c2C)no1	-12	-3	-2	.	-2	3
O=C(Cc1ccccc1)N1CCCCN2[C@@H](CO)[C@H](c3ccc(C#CC4(O)CCCC4)cc3)[C@@H]2C1	4	.	.	7	.	.
N#Cc1cccc(-c2ccc([C@@H]3[C@@H](CO)N4CCCCN(C(=O)Cc5ccccc5)C[C@H]34)cc2)c1	-1	.	.	4	.	.
O=C(Cc1cccnc1)N1CCCCN2[C@H](CO)[C@H](c3ccc(/C=C/c4ccccc4)cc3)[C@H]2C1	-3	.	.	-1	.	.
SMILES	RAD54 inh	SR-BI DiI-HDL act	PvdQ inh	S100A4 inh HTS	dFosB act	SR-BI DiI inh
CCN1CCN(C(=O)COc2ccc3oc4c(c3c2)CCCC4)CC1	-5	-72	1	-4	-2	72*
COC(=O)C1=C(C)NC(=S)NC1c1ccc(N(CCCl)CCCl)cc1Cl (stereo unspecified)	.	-85	-19	-1	-14	85*
CN1CCN(c2ccc([N+](=O)[O-])c(N/N=C3\CN4CCC3CC4)c2)CC1	70*	7	-2	.	11	-7
O=C(O)[C@H]1[C@H](CO)[C@H]2Cn3c(ccc(-c4ccccc4)c3=O)[C@@H]1N2CC1CCCCC1	0	.	.	5	.	.
O=C(O)[C@@H]1[C@@H](CO)[C@@H]2Cn3c(ccc(-c4cccc(F)c4)c3=O)[C@H]1N2CCc1ccccc1	8	.	.	5	.	.
CCOc1cc2c(cc1OCC)-n1cccc1C(c1ccc(F)cc1)NC2 (stereo unspecified)	-3	-20	-15	-2	-2	20
Cc1ccccc1-n1c(O)c(/C=N/NC(=O)c2ccccc2O)c(=O)[nH]c1=S	-7	-109	-4	-20	2	109*
CCn1c(O)c(C=Nc2ccc(S(N)(=O)=O)cc2)c(=O)[nH]c1=S	.	50	6	.	20*	-50
CC[C@@H](CO)NC(=O)[C@@H]1C=C2c3cccc4c3c(cn4C)C[C@H]2N(C)C1	64*	12	-14	21	4	-12
O=C1CC=C2C3CC4N(CCC45c4cc(O)c(O)cc4N1C25)CC3=CCBr (stereo unspecified)	.	-13	-15	11	51*	13
CCCN1[C@@H]2c3cccc(=O)n3C[C@H]1[C@H](CO)[C@H]2C(=O)N(C)C	-10	.	.	8	.	.
O=c1[nH]c2ccccc2n1C1CCN(CCCC(c2ccc(F)cc2)c2ccc(F)cc2)CC1	4	-13	-7	-1	28*	13
Cc1ccccc1S(=O)(=O)N1[C@@H]2c3ccc(-c4cccnc4)c(=O)n3C[C@H]1[C@H](CO)[C@H]2C(=O)O	-6	.	.	-4	.	.
CCOC(=O)C1(c2ccccc2)CCN(CCC(=O)Nc2cccc(Br)c2)CC1	6	3	-4	-1	18*	-3
O=c1[nH]c(=O)n(-c2ccc(Br)cc2)c(O)c1C=NC(CO)(CO)CO	-3	.	.	0	.	.
CC(=O)c1ccc2c(c1)C1C(Cl)C(Sc3ccccc3[N+](=O)[O-])CC1C(c1ccccc1[N+](=O)[O-])N2 (stereo unspecified)	-11	-73	-17	.	-15	73*
CC(Cc1ccccc1)NCc1ccccc1O (stereo unspecified)	-3	14	-8	-4	9	-14
Cc1cccc(NP(=O)(Oc2ccccc2)Oc2ccccc2)c1C	-9	-76	-26	-3	-4	76*
N=Cc1c(O)n(-c2ccc(C34CC5CC(CC(C5)C3)C4)cc2)c(=O)[nH]c1=O	.	13	14	.	46*	-13
